Sampled rows, rich in hits. Any-hit rate of the full collection: about 12%.
L major viab – inhibitors of Leishmania major promastigote growth. Leishmania major promastigotes, resazurin fluorescence viability. inhibition, % at 10 µM. hit rate 9% among 200,000; in the data active = inhibition above about 50%;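 also: promastigotes grown with compound for 44 hours at 28 °C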
Cl transport mod – modulates chloride dependent transport by human KCC2; Q9H2X9; KCC2 cells, thallium flux FluoZin-2 fluorescence; B-score of Tl+ flux slope (higher = more flux/activation; lower = inhibition) at 10 µM; hit rate 2.2% among 190,000; AID 1456;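 active = thallium flux slope and its plate-corrected score both differing from the plate sample mean at a set confidence after two filtering rounds, in either direction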;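 also: slope of fluorescence scaled to starting intensity during 10 to 20 s after thallium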
Target sequence (Q9H2X9 whole entry, looked up): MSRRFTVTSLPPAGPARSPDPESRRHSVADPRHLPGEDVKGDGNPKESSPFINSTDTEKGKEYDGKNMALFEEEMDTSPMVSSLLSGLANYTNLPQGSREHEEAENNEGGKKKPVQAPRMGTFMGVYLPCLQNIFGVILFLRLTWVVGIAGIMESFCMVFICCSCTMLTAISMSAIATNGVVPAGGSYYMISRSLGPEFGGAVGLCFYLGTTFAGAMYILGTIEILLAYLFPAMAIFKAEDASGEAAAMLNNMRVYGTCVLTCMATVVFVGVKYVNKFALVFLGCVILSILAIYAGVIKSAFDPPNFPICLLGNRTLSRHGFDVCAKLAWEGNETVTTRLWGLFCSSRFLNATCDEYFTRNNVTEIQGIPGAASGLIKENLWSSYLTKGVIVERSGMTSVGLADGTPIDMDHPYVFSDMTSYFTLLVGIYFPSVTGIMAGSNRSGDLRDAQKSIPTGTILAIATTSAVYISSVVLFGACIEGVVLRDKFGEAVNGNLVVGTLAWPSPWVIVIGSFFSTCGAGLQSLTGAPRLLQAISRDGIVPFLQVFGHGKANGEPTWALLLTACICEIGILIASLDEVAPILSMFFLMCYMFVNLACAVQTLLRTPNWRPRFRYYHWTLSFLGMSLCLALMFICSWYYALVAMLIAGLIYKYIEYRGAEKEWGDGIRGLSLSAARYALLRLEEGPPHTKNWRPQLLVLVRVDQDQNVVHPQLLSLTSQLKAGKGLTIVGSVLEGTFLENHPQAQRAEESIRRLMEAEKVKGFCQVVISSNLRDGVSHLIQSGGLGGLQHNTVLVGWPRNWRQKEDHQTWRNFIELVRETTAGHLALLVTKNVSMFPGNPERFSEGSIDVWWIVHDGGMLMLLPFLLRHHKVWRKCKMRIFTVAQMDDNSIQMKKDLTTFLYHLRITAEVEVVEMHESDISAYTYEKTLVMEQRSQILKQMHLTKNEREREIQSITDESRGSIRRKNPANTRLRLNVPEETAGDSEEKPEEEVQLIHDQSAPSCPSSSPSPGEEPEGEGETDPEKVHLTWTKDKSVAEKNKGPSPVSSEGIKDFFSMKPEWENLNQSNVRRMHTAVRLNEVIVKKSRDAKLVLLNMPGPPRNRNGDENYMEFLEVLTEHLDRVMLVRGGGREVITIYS
WT yeast gro inh – growth inhibition of WT yeast, mitochondrial fusion screen; mitochondrial fusion phenotypic screen, WT strain; inhibition, % at 10 µM; hit rate 2.1% among 190,000; in the data active = inhibition above about 58%; tested in S. cerevisiae
ROMK primary – modulators of human ROMK potassium channel | P48048 | Tet-inducible ROMK, thallium flux fluorescence; actives lie on both sides | B-score at 10 µM | hit rate 2% among 130,000 | AID 1918;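 active = signal ratio slope over the read window, or its plate-corrected B-score, at least 3 SD from the plate mean, either direction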;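 also: B-score of the F/F0 ratio slope over 7 to 12 s after thallium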
Diaph act CS – activates diaphorase or chemically reduces, flagging diaphorase assay artifacts | Diaphorase/resazurin coupled assay, resorufin fluorescence, 16 min; active compounds read high; 1 = vehicle wells, 0 = NADH-free wells | activation factor at 20 µM | hit rate 0.005% among 190,000;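 active = diaphorase activity raised at least twofold by the compound at 20 µM; inactive = activation factor below 2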
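Material: bacterial diaphorase enzyme (C. kluyveri); amount: enzyme 0.07 U/mL final; reagent: NADH substrate 0.114 mM plus resazurin dye 0.1 mM, final; doses: single compound dose of 20 µM, 1% DMSO final; timing: 16 min enzyme reaction, ambient temperature; measured by: fluorescence of resorufin, 544 nm excitation, 590 nm emission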
Diaphorase inh – diaphorase inhibition or chemical oxidation counter-screen; diaphorase resazurin-to-resorufin fluorescence, NADH, 16 min; bacterial (C. kluyveri) enzyme, not human; inhibition, % at 20 µM; hit rate 0.69% among 190,000;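 active = primary screen inhibition at 20 µM above a set limit, cut at about 50% in these data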
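Test system: Clostridium kluyveri diaphorase enzyme / Quantity: diaphorase at 0.14 U/mL in enzyme working solution / Incubation: 16-min room-temperature incubation before reading / Benchmarks: NADH-free wells as positive control, DMSO-only neutral wells / Signal: resorufin fluorescence 544/590 nm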
ROMK retest – human ROMK channel modulation, retest confirmation; shares compounds with ROMK primary; ROMK thallium flux, fluorescence ratio; active compounds read low; normalized thallium flux (F/F0 slope) at 10 µM; hit rate 54% among 3,000; AID 1917;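 active = Flux at 10 µM at least 3 SD below or above vehicle control mean in one or both replicates; inconclusive = no clear call, values can overlap the other calls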
Each line names hits and unclear results; the compound was inactive in the other large screens (follow-up assays come after a bar, where shown).

COCCNC(=O)CSc1cc(=O)n(C)c2cc(Cl)ccc12	ROMK primary -9.8 | ROMK retest inactive
Cc1c(C)c(C)c(S(=O)(=O)N2CCNCC2)c(C)c1C	none
Cc1cc(C(=O)OCC(=O)NCc2ccco2)c(C)n1-c1ccc(F)cc1	ROMK primary 5.13 | ROMK retest inactive
CC(=O)C1=C(C)NC(SCC(N)=O)=C(C#N)C1CC(C)C (stereo not given)	none
CC(Oc1ccc(Cl)cc1Cl)C(=O)OCn1nnc2ccccc2c1=O (stereo not given)	ROMK primary 3.7 | ROMK retest inactive
CCOC(=O)c1cc(C)n(-c2ccc(Cl)cc2)c1C	none (no result: L major viab, WT yeast gro inh, Diaph act CS, Diaphorase inh)
COc1ccc(/C=C/c2c([N+](=O)[O-])c(=O)n(C)c(=O)n2C)cc1	none
CCOC(=O)c1c(C)n(C)c2ccc(OC)c(NC(=O)CN3CCCCC3)c12	ROMK primary -4.08 | ROMK retest 0.0562
Cc1onc(-c2ccccc2Cl)c1C(=O)Nc1nnc(-c2cccc([N+](=O)[O-])c2)s1	WT yeast gro inh 64 (no result: Cl transport mod, ROMK primary) | ROMK retest 0.061
CCCCCn1c(=S)[nH]c2cc(C(=O)N3CCCC3)ccc2c1=O	none
N#C/C(=C(/O)c1cc2ccccc2o1)c1nc2ccccc2s1	none (no result: L major viab, WT yeast gro inh, ROMK primary, Diaph act CS, Diaphorase inh) | ROMK retest 0.058
COc1ccc(/C=N/NC(=O)CNC(=O)c2ccc(S(=O)(=O)N3CCOCC3)cc2)c(OC)c1	none
CN1CCN(C(=O)CNc2ccc(C(F)(F)F)cc2[N+](=O)[O-])CC1	none
O=C(Cn1c(=O)sc2ccccc21)NCc1ccco1	none (no result: ROMK primary)
CCCCN(C)C(=O)c1cc2cc3ccc(OC)cc3nc2s1	none (no result: ROMK primary)
CCOC(=O)CSCC(=O)Nc1c(C(=O)C2CC2)oc2ccccc12	none (no result: ROMK primary)
CC1(C)Cc2ccccc2C(NNC(=O)c2ccncc2)=N1	none (no result: ROMK primary)
COc1ccc(OC)c(/C=c2\sc3nc(-c4cccs4)nn3c2=O)c1	none (no result: Cl transport mod, ROMK primary) | ROMK retest 0.0622
CCCn1c(NCc2cc(OC)ccc2OC)nc2ccccc21	none (no result: Cl transport mod)
C=CCc1cc(Cl)ccc1OCCCNC(C)CC (stereo not given)	L major viab 100, ROMK primary -2.6 | ROMK retest 0.051
O=C(NCc1cccnc1)/C(=C\c1ccc(-c2cccc(Cl)c2)o1)S(=O)(=O)c1ccccc1	L major viab 100, ROMK primary -4.8 | ROMK retest 0.05
OC1(c2ccc(Cl)c(Cl)c2)C[n+]2ccccc2N1Cc1ccccc1 (stereo not given)	ROMK primary -4.02 (no result: L major viab, WT yeast gro inh, Diaph act CS, Diaphorase inh) | ROMK retest 0.0584
CCOC(=O)c1c(C)[nH]c(C(=O)COC(=O)c2ccc(O)cc2O)c1C	none (no result: L major viab, WT yeast gro inh, ROMK primary, Diaph act CS, Diaphorase inh) | ROMK retest inactive
N#C/C(=N\Nc1cccc2ccccc12)c1nnc2n1CCCCC2	none (no result: ROMK primary) | ROMK retest 0.0587
Cc1ccc(C(=O)Nc2nnc(C)s2)o1	none
COc1ccccc1NC(=O)C1CC(=O)OC1c1ccccc1 (stereo not given)	none (no result: ROMK primary)
Cc1ccccc1CSc1nnc(-c2ccco2)n1Cc1ccco1	none (no result: Cl transport mod)
Cc1ccc(S(=O)(=O)C(C#N)=C2N(C)c3ccccc3N2C)cc1	none (no result: WT yeast gro inh)
CCCCOC(=O)C1=C(N)N2C(=O)C(C)SC2=C(C(=O)OCC)C1c1ccc(O)c(OC)c1 (stereo not given)	none (no result: L major viab, WT yeast gro inh, ROMK primary, Diaph act CS, Diaphorase inh)
CCOC(=O)Cc1csc(NC(=O)c2c(-c3ccccc3)noc2C)n1	none (no result: Cl transport mod)
NC(=O)C1CCN(C(=O)c2ccc3c(=O)n(Cc4ccco4)c(SCC(=O)c4ccc(F)cc4)nc3c2)CC1	ROMK primary 2.78 | ROMK retest inactive
Cc1[nH]n(-c2ccc(Br)cc2)c(=O)c1C=Nc1ccc(S(=O)(=O)Nc2nccs2)cc1	none (no result: ROMK primary) | ROMK retest inactive
N#CC1=C(N)NC(SCC(=O)c2ccc(Cl)cc2)=C(C#N)C12CCCC2	ROMK primary -2.3 | ROMK retest 0.066
CN(Cc1ccccc1)C(=O)c1ccccc1Br	ROMK primary -2.83 (no result: Cl transport mod) | ROMK retest 0.0662
Cc1ccc(S(=O)(=O)N2CCC(=O)N(C(COCc3ccc(Cl)c(Cl)c3)Cc3ccccc3)CC2)cc1 (stereo not given)	ROMK primary -4.7 | ROMK retest 0.061
CCc1ccc(-c2cc(C(=O)N/N=C/c3ccco3)[nH]n2)cc1	ROMK primary -3.2 | ROMK retest 0.063
CC(=O)NS(=O)(=O)c1ccc(Nc2ccc([N+](=O)[O-])c3nonc23)cc1	none (no result: L major viab, WT yeast gro inh, ROMK primary, Diaph act CS, Diaphorase inh)
CC1(C)CC(=O)C2=C(C1)Oc1nc3ccccc3cc1C2C(C#N)C#N (stereo not given)	L major viab 100.1, ROMK primary -3.55 (no result: Cl transport mod) | ROMK retest 0.0583
COc1ccc(C(=O)C(CCC(CNC(C)(C)C)C(=O)c2ccc(OC)cc2)CNC(C)(C)C)cc1 (stereo not given)	L major viab 100 (no result: ROMK primary) | ROMK retest 0.066
O=C(O)c1[nH]c2ccc([N+](=O)[O-])cc2c1-c1ccccc1	none (no result: L major viab, WT yeast gro inh, Diaph act CS, Diaphorase inh)
CCCCCCCn1c(=N)n(CC(O)c2ccco2)c2ccccc21 (stereo not given)	L major viab 82, ROMK primary -4.3 | ROMK retest 0.061
CCCNC(=O)OCc1cccnc1Sc1ccc(C)cc1	none
Cc1cc(Cl)c(S(=O)(=O)Nc2ccc3c(c2)OCCO3)cc1OCC(=O)NC1CCCCC1	L major viab 99, ROMK primary -3.2 | ROMK retest 0.066
C=CCN1C(=O)/C(=C\c2ccc(Cl)cc2)N=C1SCC(=O)NCCC	none
CC(=C/c1ccco1)/C=N/NC(=O)c1ccncc1	none (no result: L major viab, WT yeast gro inh, ROMK primary, Diaph act CS, Diaphorase inh)
CCCCCc1cc(=O)oc2c(C(CCN3CCCC3)c3ccc(N(C)C)cc3)c(OC)cc(OC)c12 (stereo not given)	none (no result: L major viab, WT yeast gro inh, ROMK primary, Diaph act CS, Diaphorase inh) | ROMK retest inconclusive
O=C(c1ccccc1)c1c[nH]c(C(=O)NNc2cccc(Cl)n2)c1	ROMK primary 2 | ROMK retest inactive
Cc1ccc(S(=O)(=O)NCCOc2nc(N3CCOCC3)nc(N3CCOCC3)n2)cc1	none (no result: Cl transport mod)
CCOc1cc(S(=O)(=O)N2CCCC2)c(C)cc1C	none (no result: ROMK primary)
CC(=O)C(Sc1ncnc2c1nnn2-c1ccc(F)cc1)C(=O)N(C)C (stereo not given)	none (no result: ROMK primary) | ROMK retest inactive
CCOC(=O)N/N=C/c1cc(C)n(-c2ccccc2)c1C	ROMK primary 2.4 | ROMK retest inactive
O=C(Nc1ccccc1)Nc1ccc(F)c([N+](=O)[O-])c1	none (no result: ROMK primary) | ROMK retest inconclusive
COc1ccc(-c2n(CC(=O)OC3CC(C)CCC3C(C)C)c3ccccc3[n+]2C)cc1 (stereo not given)	L major viab 101, ROMK primary -1.8 | ROMK retest 0.038
N#Cc1ccc(OCC(=O)OCC(=O)NCCC2=CCCCC2)cc1	none (no result: ROMK primary)

Screening results deposited in PubChem by several laboratories.
